Measurements gathered from unrelated publications.
Compare with care: the assays were run in different laboratories. pEC50, pIC50, pKd: −log10 of the molar value.
NTSR1: Neurotensin receptor type 1 (NTSR1, Homo sapiens, UniProt P30989)
ATP2A1: Sarcoplasmic/endoplasmic reticulum calcium ATPase 1 (ATP2A1, Oryctolagus cuniculus, UniProt P04191)
COQ8A: Atypical kinase COQ8A, mitochondrial (COQ8A, Homo sapiens, UniProt Q8NI60)
NR3C2: Mineralocorticoid receptor (NR3C2, Homo sapiens, UniProt P08235)
PIK3CD: Phosphatidylinositol 4,5-bisphosphate 3-kinase catalytic subunit delta isoform (PIK3CD, Homo sapiens, UniProt O00329)

COc1ccccc1C1CCN(c2nc(C3CC3)nc3ccc(N4CCC(N(C)C)C4)cc23)CC1 (stereo not drawn)  pEC50 (NTSR1; β-arrestin recruitment; agonist): ~1.18
COc1cc(/C=C/C(=O)CC(=O)/C=C/c2ccc(O)c(OC)c2)ccc1O  pKd (ATP2A1; binding; fluorescence; pH 7.2): 5.17
CC(C)(C)OC(=O)N1CCN(Cc2ccn(Cc3ccc(Cl)cc3)c(=O)c2O)CC1  pIC50 (Lysine-specific demethylase 6A (Homo sapiens, UniProt O15550); enzyme activity; inhibitor; AlphaScreen): 5.27
O=C(Nc1nc2n(n1)C(c1ccc(F)cc1)C=C(c1ccccc1)N2)c1cccc([N+](=O)[O-])c1 (stereo not drawn)  pIC50 (COQ8A; ligand displacement; TR-FRET): 5.41
C[C@]12CCC(=O)C=C1CC[C@@H]1[C@@H]2[C@@H](O)C[C@@]2(C=O)[C@H]1CC[C@]2(O)C(=O)CO  pEC50 (NR3C2; reporter gene; agonist; luciferase): 7.71
CCc1ccc(NC(=O)CSc2nc(-c3ccc(C)cc3)nc3c2Cc2c(CO)cnc(C)c2O3)cc1  pIC50 (COQ8A; ligand displacement; TR-FRET): 5.06
Cc1nc(Nc2ccc3c(c2)/C(=C/c2ccccc2C)C(=O)N3)c2ccccc2n1  pIC50 (PIK3CD; enzyme activity; inhibitor; ADP detection): 6.90
COc1ccccc1C1CCN(c2nc(C3(C)CCCC3)nc3ccc(N(C)CCO)cc23)CC1  pEC50 (NTSR1; β-arrestin recruitment; agonist): 4.40
Cc1nc(Nc2ccc3c(c2)/C(=C/c2ccccc2)C(=O)N3Cc2ccccc2)c2ccccc2n1  pIC50 (PIK3CD; enzyme activity; inhibitor; ADP detection): 6.65
C[C@]12CCC(=O)C=C1CC[C@@H]1[C@@H]2[C@@H](O)C[C@]2(CO)[C@@H](C(=O)CO)CC[C@@H]12  pEC50 (NR3C2; reporter gene; agonist; luciferase): 7.25
COc1cc2ncnc(N(C)c3ccc4c(c3)/C(=C/c3ccccc3)C(=O)N4C)c2cc1OC (mixture of isomers)  pIC50 (PIK3CD; enzyme activity; inhibitor; ADP detection): 6.38
Cc1noc(C)c1Cc1ccc(C(=O)N2CCc3c(nc4cc(-c5ccccc5)[nH]n4c3=O)C2)o1  pIC50 (COQ8A; ligand displacement; TR-FRET): 6.31
Cc1nc(Nc2ccc3c(c2)/C(=C/c2ccccc2Cl)C(=O)N3)c2ccccc2n1  pIC50 (PIK3CD; enzyme activity; inhibitor; ADP detection): 6.24
NC(=O)c1ncc(N2CCCCC2)nc1Nc1ccc(C2CCN(C[C@H]3CCN(c4ccc5c(c4)C(=O)N(C4CCC(=O)NC4=O)C5=O)C3)CC2)cc1 (stereo partly drawn)  pKd (Tyrosine-protein kinase BTK (BTK, Homo sapiens, UniProt Q06187, T474I); binding; SPR): 7.74
Cc1nc(Nc2ccc3c(c2)C(C)(C)C(=O)N3)c2ccccc2n1  pIC50 (PIK3CD; enzyme activity; inhibitor; ADP detection): < 6.00
COc1ccc2c(c1)CCc1c-2n[nH]c1C(=O)N1CCc2nc3cc(-c4ccccc4)[nH]n3c(=O)c2C1  pIC50 (COQ8A; ligand displacement; TR-FRET): 5.56
COc1cc(/C=C/C(O)=C/C(=O)/C=C/c2ccc(O)cc2)ccc1O  pKd (ATP2A1; binding; fluorescence; pH 7.2): 5.10
Cc1nc(N(C)c2ccc3c(c2)/C(=C/c2ccccc2Cl)C(=O)N3C)c2ccccc2n1  pIC50 (PIK3CD; enzyme activity; inhibitor; ADP detection): < 6.00
